Assay outcomes from PubChem BioAssay.
Most compounds without a hit are left out; they make up all but 4.8% or so of the library.
T cruzi repl: T. cruzi replication inhibition; inhibition, % (concentration not given with the values); 1.4% of 300,000 active; AID 1885; T. cruzi beta-gal in NIH3T3, luminescence, 90 h;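 active means mean inhibition across valid replicates above about 55%, limit read from the data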;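 further: signal also drops with host cell toxicity which is not excluded here; 0% = plate median of DMSO wells and 100% = zero luminescence signal; higher percent means less beta-gal luminescence so fewer parasites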
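Test system: β-gal T. cruzi (Tulahuen C4) inside NIH/3T3 cells / Quantity: 5,000 cells/well / Measured by: luminescence from GalScreen with 0.05% NP40, read after 60 min / Medium: DMEM plus 2% FBS / Measure: parasite load inhibition, % / Reagent: Tulahuen C4 trypomastigotes, 5000/well / Schedule: co-culture of at least 90 h after 3 h attachment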
Beta cell apopt: blocks beta cell apoptosis; INS-1E cytokine-induced death, ATP luminescence, 48 h; percent of positive-control rescue, neutral wells zero; protection from apoptosis, % (test concentration not listed); 0.8% of 300,000 active; AID 435005;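 active means Every replicate reaches about 75%, or at least half do and their mean reaches it too, limit read from the data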;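 further: 0% = cytokine-treated negative control wells and 100% = positive control rescue; higher means more ATP so stronger rescue from cytokine killing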
Efflux pump inh: blocks antifungal efflux pumps in multiplex yeast assay | inhibition, % at 10 µM | 0.44% of 330,000 active | AID 485275 | S. cerevisiae Candida pump triplex, Nile Red efflux;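 active means plate passing quality check with inhibition over a set limit, or well fluorescence over plate mean plus 4 SD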;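 further: Nile Red retained in pooled yeast measured as flow cytometry median fluorescence; 0% = buffer negative control and 100% = Enniatin B positive control; higher means more Nile Red kept so more efflux inhibition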
CSC inhib: blocks cancer stem cells | inhibition, % at 7.5 µM | 1.1% of 300,000 active | cancer stem cell-like cells viability, luminescence; in the data active means inhibition above about 75%; tested in HMLE shEcad cells
Mot1-301 SUMO: inhibitors of SUMOylation pathway: yeast Mot1-301 growth rescue; S. cerevisiae Mot1-301 growth rescue, ATP luminescence, 38.5C; percent above DMSO median, 100 means doubled; 1% of 320,000 active; growth rescue, % at 18.8 µM; AID 2716;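 active means every valid replicate shows activation above 250% relative to neutral control wells; inactive means the rest, any valid replicate at or below 250%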;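 further: OY570 slx delta 5 strain wells were the positive control but not used for scaling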
WT yeast gro inh: growth inhibition of WT yeast, mitochondrial fusion screen; inhibition, % at 10 µM; 2.1% of 190,000 active; mitochondrial fusion phenotypic screen, WT strain; in the data active means inhibition above about 58%; tested in S. cerevisiae
Numbers without * were called inactive; . = no result shown.

SMILES	T cruzi repl	Beta cell apopt	Efflux pump inh	CSC inhib	Mot1-301 SUMO	WT yeast gro inh
COc1ccc(OC)c(C(C(=O)NC2CCCCC2)N(Cc2ccco2)C(=O)c2ccccn2)c1 (stereo not given)	8.9	0.0	-0.2	.	3.6	.
CC1=NN(c2ccc(C)cc2C)C(=O)C1C(c1ccccc1)C1C(=O)N(c2ccc(C)cc2C)N=C1C (stereo not given)	0.2	-2.1	0.1	-6.1	1.3	73.3*
O=C1COc2ccc(N3C(=O)C=CC3=O)cc2N1	-5.7	1.4	-0.1	89.3*	-11.6	4.2
Cn1nc(CC(=O)Nc2ccc3c(c2)OCCO3)c2ccccc2c1=O	24.7	75.4*	0.0	1.2	-6.3	3.1
NC(=O)C1CCCN(CC(=O)Nc2ccccc2C(=O)NC2CC2)C1 (stereo not given)	.	1.0	0.0	.	-3.8	.
Cc1ccc(-c2nn(CCC(=O)NCC3CCCO3)c(=O)c3ccccc23)cc1 (stereo not given)	-25.9	5.1	-0.1	-2.3	-7.7	-15.3
CC1Oc2ccccc2C=C1/C=N/Nc1ccc(C(=O)O)cc1 (stereo not given)	4.9	-13.9	0.1	-22.8	401.9*	.
CCCCCCCCCn1c2c(c(=N)c3c1CCC3)CCC2	47.6	108.9*	0.3	55.7	483.1*	74.8
CC(C)OP(=O)(OC(C)C)C(Nc1ccccc1)c1cccc2c1OCO2 (stereo not given)	7.5	-0.6	0.6	.	278.7*	4.0
O=c1c2ccccc2sn1-c1ccc(S(=O)(=O)N2CCCCC2)cc1	43.4	-9.4	-0.1	-7.3	-36.4	.
CCOC(=O)N1CCN(S(=O)(=O)c2ccc(C)cc2)C1c1ccc(OC)cc1 (stereo not given)	-3.4	-7.3	0.1	-3.3	7.2	84.8*
O=C(NCC(c1cccnc1)N1CCN(c2ccccc2)CC1)c1ccco1 (stereo not given)	64.9*	.	-0.1	.	8.6	.
Cc1ccc(C(=O)Nc2cc3[nH]c(=O)oc3cc2C)cc1	-8.1	-15.5	-0.2	-1.1	303.0*	.
O=C(Nc1ccc(-c2nnc3n2CCCCC3)cc1)c1cc2ccccc2o1	23.9	5.9	-0.2	-4.6	207.2	2.9
O=C(CCC1CCCN(Cc2ccc3c(c2)OCCO3)C1)NCc1ccccc1F (stereo not given)	48.9	1.3	0.2	-10.3	-6.3	.
O=C(CC1C(=O)NCCN1Cc1cccc(F)c1)NCCCCCN1CCOCC1 (stereo not given)	-18.2	-2.3	0.0	-27.8	2.9	.
O=C(NC(=S)Nc1nc2c(s1)CCCC2)c1ccc(C(=O)c2ccccc2)cc1	23.2	10.1	-0.1	56.6	-1.6	6.4
CCOc1ccc(/C=C2\N=C(c3cccs3)OC2=O)cc1OC	-3.9	-7.9	0.0	-18.0	12.6	-9.9
O=C(CCNC(=O)c1ccccc1Cl)Nc1nc(-c2ccc3ccccc3c2)cs1	55.9*	1.7	0.0	22.7	7.0	42.6
O=C(N/N=C(\c1ccccc1)c1ccccn1)c1cccc([N+](=O)[O-])c1	57.9*	101.6*	0.1	-8.9	-5.1	43.4
CCN1CCN(C(=O)Cn2ncc3c2-c2ccccc2OC3)CC1	-7.9	-4.2	0.3	-8.4	-12.6	4.0
C#CCNc1cc(C)nc2ncnn12	-20.2	-5.1	-0.1	1.9	-2.7	-3.0
Cc1cccc(N=C2NN=C(c3ccccc3F)CS2)c1C	0.1	-4.9	0.1	-11.1	-15.6	26.7
O=C1/C(=C/c2ccccn2)SC(=S)N1N1CCOCC1	.	.	-0.1	-8.1	25.6	.
COc1ccc(NC(=S)N(Cc2ccc(C)cc2)Cc2ccccn2)cc1	77.5*	0.2	0.1	-21.0	-12.5	10.8
SMILES	T cruzi repl	Beta cell apopt	Efflux pump inh	CSC inhib	Mot1-301 SUMO	WT yeast gro inh
CC(=O)Nc1ccccc1Nc1nc(NCCO)nc(N2CCCC2)n1	-16.0	-3.0	0.0	-11.8	1.4	.
CC(OC(=O)CNS(=O)(=O)c1ccc(C#N)cc1)C(=O)Nc1cccc(C#N)c1 (stereo not given)	-8.4	-0.3	-0.1	.	-1.4	.
CCNC(=S)NN=C1c2ccccc2-c2ccccc21	10.5	.	0.1	.	16.6	14.8
FC(F)(F)c1ccc(CN2C[C@@H]3C(c4ccc(C(F)(F)F)cc4)C4(c5cccnc5)CC3(C4)[C@H]2c2ccccc2)cc1 (stereo not given in full)	35.4	109.1*	0.3	41.8	-13.1	.
O=S(=O)(c1ccc(NC(=S)NCCC(c2ccccc2)c2ccccc2)cc1)N1CCOCC1	61.5*	4.4	-0.1	34.8	-4.6	-22.0
CCc1ccc(Nc2cnn(-c3nc4ccccc4s3)c(=O)c2Cl)cc1	10.8	3.5	-0.3	6.7	-9.9	62.8*
